Assay results from ChEMBL document CHEMBL3877244, “Synthesis and biological evaluation of new aryl-alkyl(alkenyl)-4-benzylpiperidines, novel Sigma Receptor (SR) modulators, as potential anticancer-agents” (Eur J Med Chem, 2016).
pIC50, pKi: −log10 of the molar value.

What was measured:
[1] = Displacement of [3H]-DTG from sigma 2 receptor in rat liver after 120 mins by scintillation counting analysis
Procedure, shortened: (§1)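 Rat liver homogenate (150 µg) incubated 120 min at room temperature with 3 nM [³H]-DTG in 50 mM Tris-HCl pH 8.0. (+)-Pentazocine 100 nM masked S1R; haloperidol 10 µM defined nonspecific binding. Ki by Cheng–Prusoff from IC50.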

[2] = molecular target: Sigma non-opioid intracellular receptor 1 (Cavia porcellus, UniProt Q60492); assay: Displacement of [3H]-pentazocine from sigma 1 receptor in guinea pig brain cortical membrane after 120 mins by scintillation counting analysis; format: cell membranes
Sigma non-opioid intracellular receptor 1 (Cavia porcellus, UniProt Q60492), sequence (Q60492 whole entry): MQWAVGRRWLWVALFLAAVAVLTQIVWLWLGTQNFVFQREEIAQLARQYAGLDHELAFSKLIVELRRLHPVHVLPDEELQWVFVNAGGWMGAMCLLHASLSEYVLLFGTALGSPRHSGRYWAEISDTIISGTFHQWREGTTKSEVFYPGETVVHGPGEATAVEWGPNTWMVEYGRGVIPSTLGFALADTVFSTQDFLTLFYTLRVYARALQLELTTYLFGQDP
Procedure, shortened: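 Nonspecific binding defined with unlabeled (+)-pentazocine. Filtration, then scintillation counting. IC50 by nonlinear regression, converted to Ki by Cheng–Prusoff.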

[3] = Antiproliferative activity against human AsPC1 cells after 24 hrs; format: functional, cell-based; conditions: ASPC1, 24 h
[4] = Antiproliferative activity against human MIAPaCa2 cells after 24 hrs; format: functional, cell-based; conditions: MIA PaCa-2, 24 h
[5] = Displacement of [3H]-DTG from sigma 2 receptor in rat liver membranes after 120 mins by scintillation counting analysis; format: cell membranes, Membrane
Procedure, shortened: (§2)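 Rat liver homogenate (150 µg) was incubated 120 min at room temperature with 3 nM [3H]-DTG in 50 mM Tris-HCl pH 8.0, with test compound at 10^-10 to 10^-5 M (final). 100 nM (+)-pentazocine masked S1R and 10 µM haloperidol defined nonspecific binding. Filtration and scintillation counting were used. Ki came from regression IC50 via Cheng-Prusoff.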

[6] = Antiproliferative activity against mouse Panc02 cells after 24 hrs; format: functional, cell-based; conditions: Panc02, 24 h
[7] = Antiproliferative activity against human PANC1 cells after 24 hrs; format: functional, cell-based; conditions: PANC-1, 24 h
[8] = Antiproliferative activity against human CFPAC cells after 24 hrs; format: functional, cell-based
[9] = Antiproliferative activity against human BxPC3 cells after 24 hrs; format: functional, cell-based; conditions: BXPC-3, 24 h
[10] = Displacement of [3H]-DTG from sigma 2 receptor in Sprague-Dawley rat liver membranes after 120 mins by scintillation counting analysis; format: cell membranes, Membrane; procedure, shortened: as §1
[11] = Cytotoxicity against human Paca3 cells assessed as decrease in cell viability using complete medium after 24 hrs by MTS assay; format: functional, cell-based; conditions: Paca3, 24 h
Procedure, shortened: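 Cells in exponential growth, 3×10^3 per well, in medium with 10% FCS. Capan-2, PaCa3, MDA-MB 231, SUM 159 and PC3 were grown in DMEM/Ham's F12 with glutamine 2 mM and insulin 10 µg/ml. U87 was grown in EMEM and LNCaP in RPMI, each with glutamine. Compound 0.1–100 µM, continuous exposure (24 h; 48 h for the 48 h lines). MTS, OD 490 nm. IC50 read graphically. Three independent experiments in octuplicate.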

[12] = Displacement of [3H]DTG from sigma 2 receptor in rat brain homogenates without cerebellum; format: tissue-based
[13] = Cytotoxicity against human Paca3 cells assessed as decrease in cell viability under starvation condition after 24 hrs by MTS assay; format: functional, cell-based; conditions: Paca3, 24 h
Procedure, shortened: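 Cells starved 24 h in low-glucose medium without FCS, then treated 24 h with compound in serum-free conditions. MTS read-out, OD 490 nm, expressed as percent of untreated control. IC50 read graphically from the dose-response plot. Three independent experiments in octuplicate.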

[14] = Binding affinity to sigma 2 receptor (unknown origin); procedure, shortened: as §2
[15] = molecular target: Sigma non-opioid intracellular receptor 1 (Homo sapiens, UniProt Q99720); assay: Binding affinity to sigma 1 receptor (unknown origin)
Sigma non-opioid intracellular receptor 1 (Homo sapiens, UniProt Q99720), sequence (Q99720 whole entry): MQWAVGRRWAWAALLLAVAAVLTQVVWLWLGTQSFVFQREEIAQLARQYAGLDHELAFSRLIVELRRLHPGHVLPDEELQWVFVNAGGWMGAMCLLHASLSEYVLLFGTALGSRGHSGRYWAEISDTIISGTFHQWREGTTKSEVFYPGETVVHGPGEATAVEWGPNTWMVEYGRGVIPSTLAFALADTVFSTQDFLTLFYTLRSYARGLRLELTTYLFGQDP

Compound	pKi [1]	pKi [2]	other results
CC(O)(CCN1CCC(Cc2ccccc2)CC1)c1ccc2ccccc2c1 (single isomer, unassigned; (+))	7.09	8.00	
CC(O)(CCN1CCC(Cc2ccccc2)CC1)c1ccccc1 (stereo in doubt; 2a)	6.47	7.57	
CC(CCN1CCC(Cc2ccccc2)CC1)c1ccc2cc(O)ccc2c1 (stereo in doubt; 12)	6.50	7.23	
CC(CCN1CCC(Cc2ccccc2)CC1)c1ccccc1 (racemic)	8.19	8.68	
O[C@@H](CN1C2CCC1CC(c1ccccc1)C2)c1cccc(Br)c1 (stereo not given in full)			pIC50 [3]: ≥ 4.00; pIC50 [4]: ≥ 4.00; pKi [5]: 7.91; pIC50 [6]: ≥ 4.00; pIC50 [7]: ≥ 4.00; pIC50 [8]: ≥ 4.00; pIC50 [9]: ≥ 4.00
CC(CCN1CCC(Cc2ccccc2)CC1)c1ccc2ccccc2c1 (single isomer, unassigned; (+))	7.59	8.22	
CC(CCN1CCC(Cc2ccccc2)CC1)c1ccc2cc(O)ccc2c1 (single isomer, unassigned; (-))	6.98	7.89	
C[C@@H]1CN(CCCn2c3ccccc3c3ccccc32)C[C@H](C)N1 [RIMCAZOLE]			pKi [10]: 6.52
CC(O)(CCN1CCC(Cc2ccccc2)CC1)c1ccc2ccccc2c1 (racemic)	7.20	8.16	
CC(CCN1CCC(Cc2ccccc2)CC1)c1ccc2ccccc2c1 (racemic)	6.84	8.25	
CC(O)(CCN1CCC(Cc2ccccc2)CC1)c1ccc2cc(O)ccc2c1 (racemic)	6.93	7.57	
C/C(=C\CN1CCC(Cc2ccccc2)CC1)c1ccc2cc(O)ccc2c1	6.52	8.02	
CC(O)(CCN1CCC(Cc2ccccc2)CC1)c1ccc2ccccc2c1 (stereo in doubt; 1b)	7.10	7.96	
Fc1ccc(-n2cc(CCCCN3CCC4(CC3)OCc3ccccc34)c3ccccc32)cc1 [SIRAMESINE]			pIC50 [11]: 4.34; pKi [12]: 9.92; pIC50 [13]: 5.22
C/C(=C\CN1CCC(Cc2ccccc2)CC1)c1ccccc1	7.33	9.15	
CC(O)(CCN1CCC(Cc2ccccc2)CC1)c1ccc2cc(O)ccc2c1 (single isomer, unassigned; (-))	6.04	7.21	
CC(O)(CCN1CCC(Cc2ccccc2)CC1)c1ccc2cc(O)ccc2c1 (stereo in doubt; 9a)	7.17	7.15	
CC(CCN1CCC(Cc2ccccc2)CC1)c1ccc2cc(O)ccc2c1 (single isomer, unassigned; (+))	6.24	7.46	
CC(CCN1CCC(Cc2ccccc2)CC1)c1ccccc1 (stereo in doubt; 6b)	8.10	8.52	
CC(CCN1CCC(Cc2ccccc2)CC1)c1ccc2ccccc2c1 (single isomer, unassigned; (-))	7.01	8.16	
CC(O)(CCN1CCC(Cc2ccccc2)CC1)c1ccccc1 (stereo in doubt; 2b)	6.62	7.40	
CC(O)(CCN1CCC(Cc2ccccc2)CC1)c1ccccc1 (racemic)	7.24	8.01	
COc1ccc(C)cc1NC(=O)OC1CC2CCCC(C1)N2CCCCCCN (stereo not given)			pIC50 [3]: ≥ 4.00; pIC50 [4]: ≥ 4.00; pIC50 [6]: ≥ 4.00; pIC50 [7]: ≥ 4.00; pIC50 [8]: ≥ 4.00; pIC50 [9]: ≥ 4.00
COc1ccc(C)cc1NC(=O)OC1CC2CCCC(C1)N2Cc1ccc(N(C)C)cc1 (stereo not given)			pIC50 [3]: ≥ 4.00; pIC50 [4]: ≥ 4.00; pIC50 [6]: ≥ 4.00; pIC50 [7]: ≥ 4.00; pIC50 [8]: ≥ 4.00; pIC50 [9]: ≥ 4.00
COc1ccc(C)cc1NC(=O)OC1CC2CCCC(C1)N2CCCCCCCCCCN (stereo not given)			pKi [14]: 7.72; pKi [15]: 6.88
CC(CCN1CCC(Cc2ccccc2)CC1)c1ccccc1 (single isomer, unassigned; (+))	8.05	8.54	
